Screening data as filed in PubChem BioAssay.
697 NFkB inh = inhibitors of the PMA/ionomycin-induced NF-kB reporter in 697 B cells; actives 0.33% (n = 330,000); inhibition, % at 4 µM; 697 B-cell NF-kB luciferase reporter, 16 h; in the data active = inhibition above about 35%
Jurkat NFkB inh = lowers PMA/ionomycin-induced NF-kB signal in Jurkat cells; actives 0.53% (n = 330,000); inhibition, % at 4 µM; PMA/ionomycin-induced NF-kB luciferase reporter, luminescence; AID 435003; in the data active = inhibition above about 50%
hiPSC survival = enhancers of human iPSC single-cell survival. hiPSC single-cell survival, ATPlite luminescence; 100% = ROCK inhibitor wells, 0% = DMSO. survival enhancement, % at 20 µM. actives 0.044% (n = 360,000). AID 602274; in the data active = survival enhancement above about 18%;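 also: cells exposed to compounds for 16 hours before the ATP read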
H9c2 TAG inh = reduces triacylglycerol accumulation in H9c2 cells. Nile Red lipid (TAG) fluorescence; cells loaded with 200 µM oleic acid. inhibition, % at 12.5 µM. actives 0.66% (n = 230,000). AID 651582;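 active = pattern-corrected inhibition of lipid staining of at least 50% with the nuclear-stain viability signal not falling by more than 50%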;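 also: 0% = DMSO wells and 100% = triacsin C control wells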
Gli-Sufu block = blocks Gli-Sufu signaling in a luciferase reporter. Sufu-KO-LIGHT fibroblasts, Gli luciferase reporter luminescence. inhibition, % at 5 µM. actives 0.74% (n = 340,000). AID 588413;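 active = inhibition above about 55%, limit read from the data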;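 also: 0% = DMSO-treated cells and 100% = wells with medium but no cells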
Hep lipid drop = modulators of hepatic lipid droplet formation | AML12 mouse hepatocytes, oleate lipid droplets, BODIPY imaging | inhibition, % at 6.5 µM | actives 0.4% (n = 240,000) | AID 1656;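 active = lipid droplet intensity inhibited by at least 50%, with more than 500 cells counted; inconclusive = wells with under 300 cells, treated as cytotoxic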
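Material: mouse AML12 hepatocyte cell line, fixed after treatment; Timing: compound with oleate, overnight; Technique: high-content imaging of BODIPY-stained droplets and DAPI nuclei; Probe or stimulus: oleate, 100 µM final; Dosing: compound at 6.5 µM only.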
Jurkat NFkB conf = inhibitors of the PMA/ionomycin-induced NF-kB reporter in Jurkat cells, retest | Jurkat NF-kB luciferase, 16 h | actives 27% (n = 2,700) | inhibition, % at 4 µM | AID 435020 | shares compounds with Jurkat NFkB inh;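 active = inhibition reaching about 45% at 4 µM in either replicate, limit read from the data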;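 also: plate controls were PMA/ionomycin stimulated DMSO wells for no effect and unstimulated DMSO wells for full effect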
Starred values were filed as active, the others as inactive; ? = inconclusive; . = no result shown. Compounds with a hit are over-represented: about 1.8% of the library has one in this group of screens.

SMILES | 697 NFkB inh | Jurkat NFkB inh | hiPSC survival | H9c2 TAG inh | Gli-Sufu block | Hep lipid drop | Jurkat NFkB conf
O=C(Nc1ccc2c(c1)CCC2)C1CCN(c2c3c(nc4ncnn24)CCC3)CC1 | 21 | 38 | -2 | . | 28 | . | .
O=C(COc1ccc2ccccc2c1)Nc1ccccc1C(=O)O | -33 | 19 | 0 | . | -9 | 5 | .
CC1CCN(c2ccc3c(c2)S(=O)(=O)c2ccccc2C3=O)CC1 | -196 | -211 | -1 | . | -90 | . | -83
Cc1ccc(OC(=O)CCC(=O)Nc2ccc(C)c(C)c2)cc1 | 1 | -5 | -1 | 2 | 6 | . | .
Cc1cc(C(=O)COC(=O)c2ccc3c(c2)OCO3)c(C)n1Cc1cccs1 | -9 | -4 | -2 | 2 | 19 | . | .
COc1cccc2sc(Nc3nc(-c4ccccn4)cs3)nc12 | -132 | 98* | -3 | 47 | . | . | 32
CCOc1ccc(NC(=O)CCN2CCN(S(=O)(=O)c3cc(Cl)ccc3OC)CC2)cc1 | 15 | 9 | -2 | -9 | 2 | -26 | .
CC1CCCN(c2ncnc3c2cnn3-c2ccccc2)C1 (stereo unspecified) | -220 | -102 | -2 | -5 | 2 | -9 | .
CC(=O)Nc1ccc(NS(=O)(=O)c2cc(-c3cnc(C4CC4)o3)ccc2C)cc1 | -15 | -3 | -1 | . | 6 | -13 | .
CCCCCc1ccc(-c2cn(CCc3c[nH]c4ccccc34)nn2)cc1 | -64 | 56* | -1 | -3 | 1 | 0 | 14
COCCNC(=O)C1(C)CCCN(CCC(=O)c2ccc(Br)cc2)C1 (stereo unspecified) | . | . | 1 | 3 | . | . | .
CC1=NN(c2ccccc2)C(=O)/C1=C\C=C\c1ccccc1 | -57 | 1 | 0 | -15 | 22 | 4 | .
COc1ccc(CNC(=O)c2cccc(S(=O)(=O)N3CCCCC3)c2)cc1OC | -17 | 21 | 2 | -16 | 9 | . | .
CC(=O)c1sc(N/N=C\c2ccccc2O)nc1C | -47 | -46 | -2 | -1 | -25 | 10 | .
COc1ccc(COc2cc(-c3cccc(OC)c3)nc3ccc(N)cc23)cc1 | -119 | 52* | -1 | 23 | 33 | ? | -2
Oc1ccccc1-c1cc(-c2ccccc2)n[nH]1 | -200 | -181 | 4 | -12 | -1 | . | -81
NC(=O)c1ccc(NC(=O)CN2CCN(Cc3ccccc3)CC2)cc1 | 13 | -34 | 1 | . | 7 | . | .
COc1cccc(N2CCN(C(=O)c3ccc(CS(=O)c4ccc(Cl)cc4)o3)CC2)c1 (stereo unspecified) | 0 | 51* | 0 | . | 20 | -78 | 14
O=C(Nc1ccc(Cl)cc1)Nc1ccc2c(c1)OCO2 | -99 | -151 | 0 | -6 | -87 | -9 | -32
O=C(c1ccc(F)cc1)C(CN1CCOCC1)c1ccccc1 (stereo unspecified) | -137 | 53* | -1 | . | 11 | . | 12
Cc1ccc(C(=O)Nc2nc3ccc(S(C)(=O)=O)cc3s2)s1 | -45 | -97 | -4 | . | -94 | . | .
CN(C(=O)c1cccc(NC(=O)Cc2cccc(NC(=O)C3CCN(C(=O)C4CCCC4)CC3)c2)c1)C1CC1 | . | . | -2 | 21 | 2 | . | .
N=c1c(C(=O)NCCc2ccccc2)cc2c(=O)n3ccccc3nc2n1CCCN1CCOCC1 | -15 | 53* | 0 | . | 4 | -8 | 2
CCc1ccc(/C=N/NC(=O)c2cc(-c3ccccc3OC)nc3ccccc23)s1 | -3 | -9 | -4 | 9 | 2 | -24 | .
CS(=O)(=O)N1N=C(c2ccc(Br)cc2)CC1c1ccc2c(c1)OCO2 (stereo unspecified) | -111 | -136 | 0 | . | -88 | . | .
CN(C)CC/C=C1/c2ccccc2Sc2ccc(Cl)cc21 | 12 | 3 | -2 | 3 | 6 | 18 | .
O=C1OC(Sc2ccccc2)(c2ccccc2)c2ccccc21 (stereo unspecified) | . | . | -3 | -16 | 9 | . | .
O=C(CCNS(=O)(=O)c1ccc(OC(F)(F)F)cc1)NC1CC1 | -3 | -10 | 4 | 7 | 0 | . | .
CCCCCC(=O)N[C@@H](c1ccccc1)[C@@H](O)C(=O)O[C@H]1C[C@@]2(O)[C@@H](OC(=O)c3ccccc3)C3[C@](C)(C(=O)[C@H](OC(C)=O)C(=C1C)C2(C)C)[C@@H](O)C[C@H]1OC[C@@]31OC(C)=O (stereo partly specified) | -7 | 72* | -2 | . | -4 | . | 56*
